Experimental data: ChEMBL document CHEMBL2046385, “Palau'amine and related oroidin alkaloids dibromophakellin and dibromophakellstatin inhibit the human 20S proteasome” (J Nat Prod, 2012)
Calls of active or inactive are those of the source. No cut-off for these calls is given here. Peptide text beside a SMILES is read from it. * marks the point of attachment. Cbz = O=C(OCc1ccccc1)*

Assays:
[1] = Inhibition of caspase-like of purified human 20S proteasome using Z-LLE-AMC as substrate after 30 mins by fluorescence assay
Outline: (§1)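 Purified human 20S core at 1 nM in 50 mM Tris-HCl pH 7.5 with 0.03% SDS, 37 °C. Fluorogenic substrate was used at its Km. Released AMC was read at ex 380/em 460 nm every minute for 30 min. The maximal (linear) rate was used to derive IC50. Each value is the mean of three or more independent experiments.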

[2] = Inhibition of tryptic-like of purified human 20S proteasome using Boc-LRR-AMC as substrate after 30 mins by fluorescence assay; outline: as §1
[3] = Inhibition of chymotryptic-like of purified human 20S immunoproteasome
[4] = Inhibition of chymotryptic-like of purified human 20S proteasome using Suc-LLVY-AMC as substrate after 30 mins by fluorescence assay; outline: as §1
Homo sapiens [5] = species on record: Homo sapiens; test: Irreversible inhibition of chymotryptic-like of purified human 20S proteasome assessed as Suc-LLVY-AMC substrate at 1 uM measured after drug washout
Outline: (§2)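 Washout assay. Human 20S proteasome (1 nM) was exposed to vehicle or inhibitor (1 or 10 μM), then assayed for CT-L activity with Suc-LLVY-AMC as in the main assay. The mixture was washed through a 10K centrifugal filter with 500 volumes of reaction buffer. Retentate CT-L activity was compared with the prewash activity.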

HeLa [6] = test: Inhibition of 20S proteasome in TNFalpha-stimulated human HeLa cells assessed as accumulation of ubiquitinylated cellular proteins at 1 uM after 2 hrs using DAPI staining by fluorescence confocal microscopic analysis; assay type: cell-based
Outline: (§3)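 HeLa cells grown on glass coverslips in MEM with 10% FBS and penicillin/streptomycin. Treated 2 h with 1.0 μM compound or 0.1% DMSO vehicle, TNFα 20 ng/mL stimulation for 2 h. Fixed in 4% paraformaldehyde, permeabilized with 0.5% Triton, blocked in 5% BSA/0.05% Tween-20. […] anti-ubiquitin (P4D1) 1:250 overnight at 4 °C, then Alexa546 secondary; DAPI nuclear stain. DIC and confocal imaging, with quantification of ubiquitin fluorescence intensity.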

HeLa [7] = test: Inhibition of 26S proteasome-mediated IkappaBalpha proteasomal degradation in human HeLa cells at 1 uM after 30 mins using DAPI staining by confocal microscopy analysis; assay type: cell-based
Outline: (§4)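 HeLa cells on coverslips in MEM with 10% FBS were pretreated 30 min with 1 μM compound or 0.1% DMSO vehicle, then given 20 ng/mL TNFα for 30 min or left unstimulated. Fixed in paraformaldehyde, permeabilized with Triton, blocked in BSA/Tween. Mouse anti-IκBα (L35A5) 1:250 overnight at 4 °C, then Alexa-labelled secondary; DAPI counterstain. Confocal imaging with quantified IκBα fluorescence intensity; p-value versus vehicle/TNFα.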

HeLa [8] = test: Inhibition of 20S proteasome in TNFalpha-stimulated human HeLa cells assessed as accumulation of ubiquitinylated cellular proteins at 1 uM after 2 hrs using DAPI staining by DIC image analysis; assay type: cell-based; outline: as §3
Homo sapiens [9] = species on record: Homo sapiens; test: Irreversible inhibition of chymotryptic-like of purified human 20S proteasome assessed as Suc-LLVY-AMC substrate at 10 to 50 uM measured after drug washout
Homo sapiens [10] = species on record: Homo sapiens; test: Irreversible inhibition of chymotryptic-like of purified human 20S proteasome assessed as Suc-LLVY-AMC substrate at 0.5 to 1 uM
Outline: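 Suc-LLVY-AMC 50 μM (Km). AMC fluorescence λex 380/λem 440. Vmax taken from linear portions and plotted against [E]. An irreversible inhibitor intersects the horizontal axis rather than passing through the origin.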

Homo sapiens [11] = species on record: Homo sapiens; test: Reversible inhibition of purified human 20S proteasome at pH >7.5
Outline: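 Compound preincubated in assay buffer (50 mM Tris-HCl, 0.03% SDS) at pH 7.5 or 8.0 for varying times before enzyme addition. Residual inhibition of 1 nM purified human 20S proteasome then read by fluorogenic AMC release at 37 °C over 30 min.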

HeLa [12] = test: Inhibition of 26S proteasome-mediated IkappaBalpha proteasomal degradation in TNFalpha-stimulated human HeLa cells at 1 uM treated 30 mins before TNFalpha challenge measured after 30 mins using DAPI staining by confocal microscopy analysis; assay type: cell-based; outline: as §4
Homo sapiens [13] = species on record: Homo sapiens; test: Reversible inhibition of chymotryptic-like of purified human 20S proteasome assessed as Suc-LLVY-AMC substrate at 1 uM measured after drug washout; outline: as §2

SMILES | IC50 [1] | IC50 [2] | IC50 [3] | IC50 [4] | further results
O=c1c2cc(Br)c(Br)n2cc2n1CCC2 | > 100 µM | > 100 µM | > 100 µM | > 100 µM | –
NC[C@@H]1[C@H]2CN3C(=O)c4cccn4[C@@H]4NC(N)=N[C@@]43[C@@H]2[C@]2(N=C(N)N[C@H]2O)[C@H]1Cl [listing 1 of 2 here] | 1.6 µM | – | 2.3 µM | 2.5 µM | –
O=C1N[C@H]2n3c(cc(Br)c3Br)C(=O)N3CCC[C@]23N1 (racemic) [DIBROMOPHAKELLSTATIN] | 16.1 µM | > 100 µM | 6.2 µM | 11.9 µM | –
CC[C@H](C)[C@H](NC(=O)[C@H]([C@@H](C)CC)N(C)C(C)=O)C(=O)N[C@H](C(=O)N[C@@H](CC(C)C)C(=O)[C@@]1(C)CO1)[C@@H](C)O | – | – | – | – | inhibition (Homo sapiens [5]): Active
NC1=N[C@]23CCCN2C(=O)c2cc(Br)c(Br)n2[C@@H]3N1 (racemic) [DIBROMOPHAKELLIN] | 27.1 µM | > 100 µM | 18.7 µM | 25.3 µM | –
NC[C@@H]1[C@H]2CN3C(=O)c4cccn4[C@@H]4NC(N)=N[C@@]43[C@@H]2[C@]2(N=C(N)N[C@H]2O)[C@H]1Cl [listing 2 of 2 here] | – | – | – | – | inhibition (HeLa [6]): Active; inhibition (HeLa [7]): Active; inhibition (HeLa [8]): Active; inhibition (Homo sapiens [9]): Active; inhibition (Homo sapiens [10]): Active; inhibition (Homo sapiens [11]): Active; inhibition (HeLa [12]): Active
NC[C@@H]1[C@H]2CN3C(=O)c4cccn4[C@@H]4NC(N)=N[C@@]43[C@@H]2[C@]2(N=C(N)N[C@H]2O)[C@H]1Cl (racemic) | 3 µM | > 100 µM | 4 µM | 5.5 µM | –
CC(C)C[C@@H](C=O)NC(=O)[C@H](CC(C)C)NC(=O)[C@H](CC(C)C)NC(=O)OCc1ccccc1 (Cbz-Leu-Leu-Leu-aldehyde) | – | – | – | – | inhibition (Homo sapiens [13]): Active
